From PubChem
Mot1-301 SUMO: inhibitors of SUMOylation pathway: yeast Mot1-301 growth rescue | AID 2716 | growth rescue, % at 18.8 µM | 320,000 tested, 1% active | S. cerevisiae Mot1-301 growth rescue, ATP luminescence, 38.5C; percent above DMSO median, 100 means doubled;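 active = every valid replicate shows activation above 250% relative to neutral control wells; inactive = the rest, any valid replicate at or below 250%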
T cruzi repl: blocks replication of Trypanosoma cruzi; T. cruzi beta-gal in NIH3T3, luminescence, 90 h; inhibition, % (test concentration not listed); 300,000 tested, 1.4% active; AID 1885;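 active = mean inhibition across valid replicates above about 55%, limit read from the data; inconclusive = mean below that limit but half or more replicates reach it; inactive = mean below it, under half of replicates reach it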;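 note: signal also drops with host cell toxicity which is not excluded here; higher percent means less beta-gal luminescence so fewer parasites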
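Test system: β-gal T. cruzi (Tulahuen C4) inside NIH/3T3 cells / Quantity: 5,000 cells/well / Measured by: luminescence from GalScreen with 0.05% NP40, read after 60 min / Medium: DMEM plus 2% FBS / Measure: parasite load inhibition, % / Reagent: Tulahuen C4 trypomastigotes, 5000/well / Schedule: co-culture of at least 90 h after 3 h attachment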
Beta cell apopt: blocks beta cell apoptosis; INS-1E cytokine-induced death, ATP luminescence, 48 h; percent of positive-control rescue, neutral wells zero; protection from apoptosis, % (concentration not given with the values); 300,000 tested, 0.8% active; AID 435005;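 active = Every replicate reaches about 75%, or at least half do and their mean reaches it too, limit read from the data; inconclusive = At least half of replicates reach the limit but their mean does not; inactive = Under half of replicates reach the limit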;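 note: higher means more ATP so stronger rescue from cytokine killing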
CSC inhib: cancer stem cell inhibition. cancer stem cell-like cells viability, luminescence. 300,000 tested, 1.1% active. AID 2717. inhibition, % at 7.5 µM; in the data active = inhibition above about 75%; inconclusive = no clear call, values can overlap the other calls; tested in HMLE shEcad cells
WT yeast gro inh: growth inhibition of WT yeast, mitochondrial fusion screen | mitochondrial fusion phenotypic screen, WT strain | inhibition, % at 10 µM | 190,000 tested, 2.1% active | AID 1362; in the data active = inhibition above about 58%; tested in S. cerevisiae
Efflux pump mplx: blocks antifungal efflux pumps in multiplex yeast assay | S. cerevisiae Candida pump triplex, Nile Red efflux | inhibition, % at 10 µM | 330,000 tested, 0.44% active;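 active = plate passing quality check with inhibition over a set limit, or well fluorescence over plate mean plus 4 SD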;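 note: Nile Red retained in pooled yeast measured as flow cytometry median fluorescence; higher means more Nile Red kept so more efflux inhibition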
Large screens that a line does not name were inactive. Only some compounds are listed: those with a hit (about 4.8% of all), similar ones and a draw of the others.

CCCCC(=O)Nc1nc(C)c(-c2csc(Nc3cc(OC)ccc3OC)n2)s1	CSC inhib 81.3
O=C(Nc1nnc(-c2ccc(Cl)cc2)o1)Nc1ccccc1Cl	none
CCN(CCCCCN(C)C)Cc1cc2ccccc2o1	T cruzi repl 55.4 (no result: Beta cell apopt, CSC inhib)
COc1ccc(Cn2nnnc2C(C(C)C)N(Cc2ccco2)Cc2cccs2)cc1 (configuration not stated)	CSC inhib 77
COc1ccc(C2c3ccc4ccccc4c3Oc3ncn(CCN(C)C)c(=N)c32)cc1 (configuration not stated)	T cruzi repl 59.1 (no result: WT yeast gro inh)
C(=C1/CCCC2=C1Nc1ncnn1C2c1ccccc1)/c1ccccc1 (configuration not stated)	T cruzi repl 74
O=C(OCc1csc(Nc2ccccc2)n1)c1ccc(Cl)cc1	WT yeast gro inh 75.6 (no result: CSC inhib)
CC1(C)CC(=O)C2=C(C1)N=C1c3ccccc3C(=O)C1C2c1ccc(Cl)cc1 (configuration not stated)	none
Brc1ccc(-c2ccc(/C=N/Nc3nc4ccccc4[nH]3)o2)cc1	T cruzi repl 62
O=C(NCc1ccccc1)/C(=C/c1ccc(OC(F)F)cc1)c1ccccc1	WT yeast gro inh 63
CCCOc1ccc(N2C(=O)CC(SCc3nc4ccccc4[nH]3)C2=O)cc1 (configuration not stated)	none
Cc1cc2ccccc2n1CCNC(=O)C(C)C	none
CCCCn1c(-c2ccccc2)cnc1SCC(=O)NCCc1ccc(OC)c(OC)c1	none
Cc1nn(C)c(Cl)c1S(=O)(=O)N1CCC(CO)(CCc2ccccc2)CC1	none
O=C(CCC(=O)c1ccccc1)NCc1ccccc1	none (no result: WT yeast gro inh)
N/C(=N\OC(=O)Cc1ccccc1)c1cccnc1	none
Fc1ccc(C2c3cccn3CCN2C(=S)Nc2cccc(Br)c2)cc1 (configuration not stated)	WT yeast gro inh 86
O=S(=O)(NCCO)c1cccc2cccnc12	none (no result: Beta cell apopt)
O=C(CSC(=S)N1CCCCC1)Nc1ncc2c(n1)CCCC2=O	none (no result: WT yeast gro inh)
COc1cccc(-c2cc(C(=O)Nc3ccc(N(C)C(C)=O)cc3)c3cc(Br)ccc3n2)c1	T cruzi repl 61 (no result: WT yeast gro inh)
CCN(Cc1cc(OC)c(OC)c(OC)c1)C(=S)Nc1cccc(SC)c1	none (no result: WT yeast gro inh)
COc1ccccc1-c1nc(S(=O)(=O)c2ccccc2)c(N2CCCCC2)o1	none (no result: WT yeast gro inh)
CCC(C)c1ccc(NC(=S)NCc2ccccc2OC)cc1 (configuration not stated)	WT yeast gro inh 76.8 (no result: Mot1-301 SUMO, Beta cell apopt, CSC inhib, Efflux pump mplx)
CC(=O)c1sc(-c2ccc(Cl)cc2)nc1C	none
[O-][n+]1c2ccccc2cc2ccccc21	none (no result: WT yeast gro inh)
O=c1c(-c2ccco2)[n+]([O-])c2ccccc2n1OCc1ccccc1[N+](=O)[O-]	none
Cn1nc(-c2ccccn2)nc2c(=O)n(C)c(=O)nc1-2	T cruzi repl 58.6, Beta cell apopt 126.7, CSC inhib 120.2 (no result: WT yeast gro inh)
O=C(Nc1ccc2oc(Cc3ccc(Cl)cc3)nc2c1)c1cccnc1	none
Oc1c(N=Nc2ccccn2)ccc2ccccc12	T cruzi repl 73, Beta cell apopt 96, CSC inhib 99
CN(C)c1ccc(C(=S)N2CCN(S(=O)(=O)c3ccccc3)CC2)cc1	T cruzi repl 56 (no result: WT yeast gro inh)
COCC(C)NC(=O)NC1(C(F)(F)F)Oc2ccc(Cl)cc2O1 (configuration not stated)	CSC inhib 80
CCCCn1c(NCc2ccccc2NS(=O)(=O)c2ccc(C)cc2)nc2ccccc21	T cruzi repl 57
CCN(Cc1ccc2c(c1)OCCO2)C(=O)CN1C(=O)NC2(CCc3ccccc32)C1=O (configuration not stated)	none (no result: T cruzi repl, WT yeast gro inh)
O=C(NCc1ccccc1)c1nc(S(=O)(=O)Cc2ccccc2)ncc1Cl	none (no result: WT yeast gro inh)
CCOC(=O)C1CCCN(CC(=O)c2c[nH]c3ccc(C)cc23)C1 (configuration not stated)	none (no result: WT yeast gro inh)
CCOc1cc(/C=C\c2[nH]c(=O)[nH]c(=O)c2[N+](=O)[O-])ccc1OC(C)CC (configuration not stated)	CSC inhib 78
CC(C)Cn1c(CCC(N)=O)nnc1SC(C)C(=O)Nc1ccc2c(c1)OCO2 (configuration not stated)	none (no result: T cruzi repl, WT yeast gro inh)
CCn1c(=NC(=O)CS(=O)(=O)c2ccccc2)sc2cccc(OC)c21	T cruzi repl 58 (no result: Beta cell apopt, WT yeast gro inh)
Cc1[nH]c2ccc(-c3nnc(SCC(=O)N4CCCc5ccccc54)o3)cc2c1C	T cruzi repl 79
O=C(NCC1CCCO1)c1ccccc1NS(=O)(=O)c1ccc(F)cc1 (configuration not stated)	none (no result: T cruzi repl, CSC inhib, WT yeast gro inh)
Cc1c(C(=O)Nc2ccc(S(=O)(=O)N3CCOCC3)cc2)cccc1[N+](=O)[O-]	none (no result: WT yeast gro inh)
COc1ccc2nc(N=Nc3ccc(O)c4ccccc34)sc2c1	Beta cell apopt inconclusive, CSC inhib 92
Cc1cccc(N2CCC(N3CCN(C4CCCCC4)C(CCO)C3)CC2)c1C (configuration not stated)	none
CCOC(=O)c1cc(C#N)c(N2CCN(C)CC2)nc1-c1ccccc1	T cruzi repl 56.9 (no result: CSC inhib)
NC(=O)c1c(NC(=O)CN2CCN(S(=O)(=O)c3ccccc3)CC2)sc2c1CCC2	none (no result: WT yeast gro inh)
Cc1ccc(OCC(O)Cn2c(=N)n(CCN3CCCCC3)c3ccccc32)cc1 (configuration not stated)	T cruzi repl 73.4
Cc1nc(N/C(N)=N/S(=O)(=O)c2ccc([N+](=O)[O-])cc2)nc2ccccc12	T cruzi repl 55.5
Cc1ccc(S(=O)(=O)Nc2cc3c(cc2C#N)OCO3)cc1C(N)=O	none (no result: CSC inhib, WT yeast gro inh)
CCNC(=S)N1CCN(c2nc(-c3ccc(F)cc3)cs2)CC1	none (no result: WT yeast gro inh)
CCCN(CC1CC1)c1nc(C)nc(Nc2c(Cl)cc(Cl)cc2Cl)c1Cl	CSC inhib 86.2 (no result: Beta cell apopt, WT yeast gro inh)
Cc1ccccc1-c1cc(C(=O)Nc2sc(C(=O)OC(C)C)c(C)c2C#N)c2ccccc2n1	CSC inhib 111.3
CC(C)(Oc1ccc(Cl)cc1)C(=O)OCc1nc2ccsc2c(=O)[nH]1	none (no result: WT yeast gro inh)
N#Cc1c(-c2ccc(Cl)cc2)cc(-c2cccs2)nc1SCC(=O)O	none (no result: Beta cell apopt, CSC inhib, WT yeast gro inh)
C(C#CCCCCCCCCC[n+]1ccccc1)#CCCCCCCCCC[n+]1ccccc1	Beta cell apopt 104.0, CSC inhib 75.4 (no result: WT yeast gro inh)
C=C(C)CNC(=O)c1ccc2nc(Cc3ccc(OC)cc3)oc2c1	none (no result: Beta cell apopt, WT yeast gro inh)
CCCN1CCN(c2ncnc3scc(C4COc5ccccc5O4)c23)CC1 (configuration not stated)	WT yeast gro inh 58.4
CC(OC(=O)CCCCCN=C1NS(=O)(=O)c2ccccc21)C(=O)Nc1cc(Cl)cc(Cl)c1 (configuration not stated)	none
Cc1cccc(OCCCCCn2ccnc2)c1	T cruzi repl 57
CN(CC(=O)Nc1ccc(Cl)c(S(=O)(=O)N2CCOCC2)c1)C(=O)c1ccc(C#N)cc1	none (no result: Mot1-301 SUMO, T cruzi repl, Beta cell apopt, CSC inhib, WT yeast gro inh)
O=C(O)c1nn(-c2ccccc2-c2n[nH]c(=O)[nH]c2=O)c(=O)[nH]c1=O	none (no result: WT yeast gro inh)
COc1cc2c(cc1OC)C(COc1ccccc1OC)N(C(C)=O)CC2 (configuration not stated)	none (no result: Beta cell apopt, CSC inhib, WT yeast gro inh)
